Source: the M2OR odorant receptor database
Residue numbers refer to the chain shown, from its start.

Key:
Settings in all cases: stereoisomer not certain
[1] = molecular target: T1, UniProt Q7TR71
T1 sequence (whole entry): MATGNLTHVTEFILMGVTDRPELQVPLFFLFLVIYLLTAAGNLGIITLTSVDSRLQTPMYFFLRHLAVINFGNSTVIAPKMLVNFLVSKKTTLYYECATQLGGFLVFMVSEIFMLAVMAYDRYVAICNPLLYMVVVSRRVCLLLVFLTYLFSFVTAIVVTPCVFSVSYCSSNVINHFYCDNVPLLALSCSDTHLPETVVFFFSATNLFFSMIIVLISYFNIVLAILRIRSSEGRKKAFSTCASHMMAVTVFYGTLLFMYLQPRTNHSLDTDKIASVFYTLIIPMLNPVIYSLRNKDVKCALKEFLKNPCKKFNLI
Outline: (§1)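 Whether a receptor–molecule pair is responsive (active) rests on the original authors' judgment that its measured signal was statistically different from baseline. Pairs without that judgment are non-responsive (inactive). Sources used varied assay methods, commonly transient luciferase assays in mammalian cell lines.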

[2] = molecular target: T2, UniProt Q7TR79
T2 sequence (whole entry): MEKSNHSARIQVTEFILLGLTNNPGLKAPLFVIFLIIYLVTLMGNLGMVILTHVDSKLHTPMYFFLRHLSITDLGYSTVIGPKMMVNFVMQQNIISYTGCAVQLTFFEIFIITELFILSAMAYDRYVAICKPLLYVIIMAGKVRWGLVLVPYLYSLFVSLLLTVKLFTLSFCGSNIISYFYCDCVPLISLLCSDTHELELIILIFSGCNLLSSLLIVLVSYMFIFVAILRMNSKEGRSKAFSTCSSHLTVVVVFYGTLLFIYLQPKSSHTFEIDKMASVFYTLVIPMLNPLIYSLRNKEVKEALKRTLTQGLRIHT
Outline: as §1

[3] = molecular target: T3, UniProt Q7TRA1
T3 sequence (whole entry): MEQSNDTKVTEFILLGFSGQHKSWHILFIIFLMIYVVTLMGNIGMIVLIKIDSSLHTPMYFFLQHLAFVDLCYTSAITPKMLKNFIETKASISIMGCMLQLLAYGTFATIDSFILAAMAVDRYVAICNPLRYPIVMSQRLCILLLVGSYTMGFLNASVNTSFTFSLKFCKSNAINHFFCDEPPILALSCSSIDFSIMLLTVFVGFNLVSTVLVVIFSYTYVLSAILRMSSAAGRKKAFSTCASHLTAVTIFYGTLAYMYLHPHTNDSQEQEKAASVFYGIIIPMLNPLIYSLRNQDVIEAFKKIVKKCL
Outline: as §1

[4] = molecular target: T4, UniProt Q7TRA2
T4 sequence (whole entry): T3 sequence (whole entry) with S18A, I86T, I94F, M95I, S112C, V208L, T219I, V221I, V305A
Outline: as §1

[5] = molecular target: T5, UniProt Q7TRA3
T5 sequence (whole entry): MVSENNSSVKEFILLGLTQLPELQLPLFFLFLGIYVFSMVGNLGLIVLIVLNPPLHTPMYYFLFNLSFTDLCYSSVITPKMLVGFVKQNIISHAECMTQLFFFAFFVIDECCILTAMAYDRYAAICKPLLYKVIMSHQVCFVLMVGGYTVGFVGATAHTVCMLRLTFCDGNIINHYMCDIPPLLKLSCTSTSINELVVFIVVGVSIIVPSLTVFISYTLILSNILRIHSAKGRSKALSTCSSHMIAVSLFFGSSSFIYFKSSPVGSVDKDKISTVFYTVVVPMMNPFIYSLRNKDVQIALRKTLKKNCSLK
Outline: as §1

[6] = molecular target: T6, UniProt Q7TRE4
T6 sequence (whole entry): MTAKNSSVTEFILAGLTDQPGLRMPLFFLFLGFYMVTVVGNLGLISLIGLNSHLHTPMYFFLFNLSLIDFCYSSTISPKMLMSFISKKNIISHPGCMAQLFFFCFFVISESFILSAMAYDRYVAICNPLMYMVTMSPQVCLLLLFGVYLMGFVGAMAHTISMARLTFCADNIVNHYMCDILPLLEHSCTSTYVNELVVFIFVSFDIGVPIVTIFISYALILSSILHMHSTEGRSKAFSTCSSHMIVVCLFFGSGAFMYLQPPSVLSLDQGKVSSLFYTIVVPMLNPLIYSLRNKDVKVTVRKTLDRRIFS
Outline: as §1

[7] = molecular target: T7, UniProt Q7TRM0
T7 sequence (whole entry): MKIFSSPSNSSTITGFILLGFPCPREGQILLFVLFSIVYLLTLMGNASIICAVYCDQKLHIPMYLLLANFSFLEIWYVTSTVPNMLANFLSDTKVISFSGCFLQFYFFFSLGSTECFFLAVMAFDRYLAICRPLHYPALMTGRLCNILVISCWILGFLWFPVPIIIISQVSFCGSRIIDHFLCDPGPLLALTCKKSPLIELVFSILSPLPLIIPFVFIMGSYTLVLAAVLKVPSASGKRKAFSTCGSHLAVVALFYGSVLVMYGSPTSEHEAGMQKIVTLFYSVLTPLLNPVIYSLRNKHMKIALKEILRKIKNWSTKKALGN
Outline: as §1

[8] = molecular target: T8, UniProt Q7TRN9
T8 sequence (whole entry): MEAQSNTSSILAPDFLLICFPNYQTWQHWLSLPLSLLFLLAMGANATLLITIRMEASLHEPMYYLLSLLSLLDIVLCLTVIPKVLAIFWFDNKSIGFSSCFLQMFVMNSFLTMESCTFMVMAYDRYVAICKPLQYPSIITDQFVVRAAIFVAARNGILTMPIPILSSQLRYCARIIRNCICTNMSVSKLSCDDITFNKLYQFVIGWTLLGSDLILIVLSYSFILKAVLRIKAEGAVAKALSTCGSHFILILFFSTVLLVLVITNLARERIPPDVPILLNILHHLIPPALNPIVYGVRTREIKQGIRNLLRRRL
Outline: as §1

[9] = molecular target: UniProt Q7TRR7
Sequence of UniProt Q7TRR7 (Q7TRR7 as listed by the source): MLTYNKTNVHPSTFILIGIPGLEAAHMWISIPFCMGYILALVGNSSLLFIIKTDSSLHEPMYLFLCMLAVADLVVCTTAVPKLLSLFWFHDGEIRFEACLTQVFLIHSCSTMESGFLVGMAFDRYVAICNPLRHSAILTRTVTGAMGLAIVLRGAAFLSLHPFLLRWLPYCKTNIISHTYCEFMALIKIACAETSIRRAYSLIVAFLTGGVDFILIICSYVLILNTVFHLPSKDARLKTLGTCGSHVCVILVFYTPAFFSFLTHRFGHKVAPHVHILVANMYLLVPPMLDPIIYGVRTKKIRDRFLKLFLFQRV
Outline: as §1

[10] = molecular target: T9, UniProt Q7TRR8
T9 sequence (whole entry): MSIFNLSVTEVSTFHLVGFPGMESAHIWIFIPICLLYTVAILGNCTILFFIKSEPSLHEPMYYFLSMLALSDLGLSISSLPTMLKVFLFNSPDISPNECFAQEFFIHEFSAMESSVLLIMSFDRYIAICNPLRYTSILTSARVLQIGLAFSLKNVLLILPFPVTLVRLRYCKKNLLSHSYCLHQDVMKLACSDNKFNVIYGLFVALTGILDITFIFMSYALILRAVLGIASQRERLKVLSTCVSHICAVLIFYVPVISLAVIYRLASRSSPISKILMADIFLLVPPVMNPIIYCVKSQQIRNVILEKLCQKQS
Outline: as §1

[11] = molecular target: T10, UniProt Q7TRW1
T10 sequence (whole entry): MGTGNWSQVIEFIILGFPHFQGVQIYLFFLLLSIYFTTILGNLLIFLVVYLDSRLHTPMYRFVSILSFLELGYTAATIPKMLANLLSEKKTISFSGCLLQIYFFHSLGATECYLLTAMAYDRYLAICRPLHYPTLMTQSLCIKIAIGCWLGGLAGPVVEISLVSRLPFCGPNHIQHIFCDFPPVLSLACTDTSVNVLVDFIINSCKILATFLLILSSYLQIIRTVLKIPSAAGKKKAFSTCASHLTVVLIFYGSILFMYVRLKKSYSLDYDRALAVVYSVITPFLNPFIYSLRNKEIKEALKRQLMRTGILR
Outline: as §1

[12] = molecular target: T11, UniProt Q7TRX0
T11 sequence (whole entry): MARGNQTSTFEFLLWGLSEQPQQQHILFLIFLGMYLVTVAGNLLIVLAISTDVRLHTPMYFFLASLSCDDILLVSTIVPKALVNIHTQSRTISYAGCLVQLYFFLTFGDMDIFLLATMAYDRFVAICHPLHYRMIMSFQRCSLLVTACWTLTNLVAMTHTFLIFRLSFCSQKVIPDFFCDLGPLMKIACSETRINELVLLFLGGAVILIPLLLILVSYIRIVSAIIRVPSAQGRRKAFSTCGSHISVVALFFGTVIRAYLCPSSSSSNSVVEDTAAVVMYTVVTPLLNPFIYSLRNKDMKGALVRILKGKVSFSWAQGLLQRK
Outline: as §1

[13] = molecular target: T12, UniProt Q8VEU7
T12 sequence (whole entry): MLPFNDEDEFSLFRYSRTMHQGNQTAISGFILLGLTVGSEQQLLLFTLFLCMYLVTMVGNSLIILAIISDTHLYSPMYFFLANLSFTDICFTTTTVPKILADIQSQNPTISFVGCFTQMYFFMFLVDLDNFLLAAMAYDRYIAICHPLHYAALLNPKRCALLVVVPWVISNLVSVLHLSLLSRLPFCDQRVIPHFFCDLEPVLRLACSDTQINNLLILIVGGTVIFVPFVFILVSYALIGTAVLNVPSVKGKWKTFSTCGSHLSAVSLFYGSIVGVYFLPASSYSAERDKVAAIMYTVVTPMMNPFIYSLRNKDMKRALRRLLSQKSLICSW
Outline: as §1

[14] = molecular target: T13, UniProt Q8VF05
T13 sequence (whole entry): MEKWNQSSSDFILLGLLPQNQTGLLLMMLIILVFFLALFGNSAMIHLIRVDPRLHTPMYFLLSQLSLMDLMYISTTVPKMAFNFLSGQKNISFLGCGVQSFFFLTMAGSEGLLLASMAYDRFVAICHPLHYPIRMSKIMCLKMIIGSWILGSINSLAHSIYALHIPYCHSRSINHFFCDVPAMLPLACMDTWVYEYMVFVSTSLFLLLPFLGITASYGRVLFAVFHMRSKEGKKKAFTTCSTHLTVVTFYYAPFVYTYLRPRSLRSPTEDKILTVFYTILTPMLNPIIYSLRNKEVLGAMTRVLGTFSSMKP
Outline: as §1
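Further: active if original authors judged signal statistically different from baseline.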

Compound	odorant receptor agonist call [1]	odorant receptor agonist call [2]	odorant receptor agonist call [3]	odorant receptor agonist call [4]	odorant receptor agonist call [5]	odorant receptor agonist call [6]	odorant receptor agonist call [7]	odorant receptor agonist call [8]	odorant receptor agonist call [9]	odorant receptor agonist call [10]	odorant receptor agonist call [11]	odorant receptor agonist call [12]	odorant receptor agonist call [13]	odorant receptor agonist call [14]
CCCCCCCCC(=O)O	inactive	inactive	active	active	inactive	inactive	inactive	active	inactive	active	inactive	inactive	inactive	inactive
CCCCCCOC(C)=O	inactive	inactive			inactive	inactive					inactive	inactive	inactive	inactive
CCCCCCCCS	inactive	inactive			inactive	inactive					inactive	inactive	inactive	inactive
CCCCC(=O)O	inactive	inactive			inactive	inactive	inactive	inactive		inactive	inactive	inactive	inactive	inactive
CCOC(=O)C(C)C	inactive	inactive			inactive	inactive					inactive	inactive	inactive	active
CCCCC(C)=O	inactive	inactive			inactive	inactive					inactive	inactive	inactive	active
CCCC(=O)C(C)=O	inactive	inactive			inactive	inactive					inactive	inactive	inactive	active
CCCCCCCCCO	inactive	inactive			inactive	inactive	inactive	active		inactive	inactive	inactive	inactive	inactive
